# Compound activity: PubChem, several laboratories
# Compounds with a hit are over-represented: about 29% of the library has one in this group of screens.
# CYP2C9 inhib – blockers of cytochrome P450 2C9 activity – biochemical, luminescence, ADME assay, primary screen; hit rate 20% among 96,000; inhibition, % at 5 µM; AID 777, 2007; P11712; CYP2C9 Supersomes, luciferin-H conversion;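 active = blocking of liver enzyme CYP2C9 beyond about 50% at 5 µM, limit read from the data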
# Target sequence (P11712 whole entry, looked up): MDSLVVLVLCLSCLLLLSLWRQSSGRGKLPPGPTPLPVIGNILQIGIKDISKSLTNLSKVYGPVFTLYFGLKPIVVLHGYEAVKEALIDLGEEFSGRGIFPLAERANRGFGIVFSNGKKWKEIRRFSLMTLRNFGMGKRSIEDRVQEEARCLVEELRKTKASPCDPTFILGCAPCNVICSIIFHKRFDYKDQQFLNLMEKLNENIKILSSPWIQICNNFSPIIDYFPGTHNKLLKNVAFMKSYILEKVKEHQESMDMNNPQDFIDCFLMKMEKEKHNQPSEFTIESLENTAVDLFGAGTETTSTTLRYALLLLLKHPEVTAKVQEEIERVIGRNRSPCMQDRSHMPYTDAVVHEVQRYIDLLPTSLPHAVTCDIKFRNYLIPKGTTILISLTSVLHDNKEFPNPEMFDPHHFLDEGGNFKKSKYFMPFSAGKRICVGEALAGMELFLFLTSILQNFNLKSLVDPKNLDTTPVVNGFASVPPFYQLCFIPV
# CYP2C9 act – human CYP2C9 activators, primary screen, biochemical, luminescence; Cytochrome P450 2C9 (Homo sapiens), P11712; recombinant CYP2C9, luciferin-H conversion; hits give high values; factor 1 = untreated enzyme, 0 = blocked; activation factor at 5 µM; hit rate 1.4% among 96,000;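 active = activation factor of 2 or more for CYP2C9 at a 5 µM dose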
# Ecoli WT expand – growth inhibitors of wild-type E. coli, primary screen, strain BW25113, expanded library, OD600. OD600 absorbance. growth inhibition, % at 100 µM. hit rate 0.15% among 98,000. AID 710, 2007;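 active = growth inhibition above about 50% at one test dose, limit read from the data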;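 note: growth measured after 20 h incubation at 37 °C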
# CYP2C19 inh – blockers of cytochrome P450 2C19 activity – biochemical, luminescence, ADME assay, primary screen; P33261; CYP2C19 Supersomes, luciferin-H EGE luminescence, 30 min; inhibition, % at 5 µM; hit rate 21% among 96,000; AID 778, 2007;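 active = CYP2C19 inhibition above a set limit at 5 µM in the primary screen, cut at about 50% in these data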
# CYP2C19 act – human CYP2C19 activators, primary screen, biochemical, luminescence; Cytochrome P450 2C19 (Homo sapiens), P33261; recombinant CYP2C19, luciferin-H EGE luminescence; hits give high values; 0 = fully inhibited enzyme, 1 = untreated enzyme; activation factor at 5 µM; 96,000 tested, under 10 active; AID 1025, 2008;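 active = activation factor of at least 2 at 5 µM in the primary screen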
# tolC growth inh – growth inhibitors of E. coli tolC mutant, primary screen, strain BW25113 ΔtolC::kan, 384-well | OD615 | hit rate 2.2% among 65,000 | growth inhibition, % at 10 µM (by protocol);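 active = growth inhibition at or above a cutoff equal to the mean over every tested compound plus 3 SD, cut at about 60% in these data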;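 note: growth measured after 20 h incubation at 37 °C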
#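 signal = optical density read at 615 nm | test system = E. coli ΔtolC::kan strain BW25113 | timing = 20 h compound exposure of bacteria at 37 °C | buffer or medium = LB medium plus 50 µg/mL kanamycin | compound dosing = 10 µM final, single dose | evaluation = % inhibition of E. coli growth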
# Hits are given with their value; n = inactive; x = no result shown.
SMILES,CYP2C9 inhib,CYP2C9 act,Ecoli WT expand,CYP2C19 inh,CYP2C19 act,tolC growth inh
COc1ccc(-n2c(O)cnc2Nc2nc(C)cc(C)n2)cc1OC,n,n,n,n,n,x
CCCN(CCC)CCCNc1ccc2nnc(-c3ccc(F)cc3)n2n1,n,n,n,n,n,x
CCn1nnc(NC(=O)c2cc3ccccc3o2)n1,n,n,n,n,n,n
CN1CCN(C2CCCCCC2)CC1,x,x,n,x,x,n
COc1ccc(CCNC(=O)Cc2cc(=O)[nH]c(=O)[nH]2)cc1OC,n,n,n,n,n,n
Cc1ncc(CC(=O)n2cc(C(=O)c3cc(F)ccc3O)cn2)s1,n,n,n,n,n,x
O=C(c1cc(-c2cccc(O)c2)on1)N1CCCCC1,n,n,n,51.0,n,n
O=C(c1ccc2c(c1)OCCO2)N(c1ccccn1)C1CCCCC1,52,n,n,n,n,n
NC(=O)c1ccsc1NC(=O)COC(=O)C1CCCN1C(=O)c1cccs1 (stereo not drawn),72,n,n,72,n,n
COC(=O)C(Cc1ccc(O)cc1)NC(=O)c1ccccc1OC (stereo not drawn),n,2.3,n,53,n,n
O=c1[nH]nc(Cc2ccc(-c3ccc(Cl)cc3)o2)c2ccccc12,n,n,n,n,n,x
Cn1c(C(C#N)C(=O)c2sc3ccccc3c2Cl)nc2ccccc21 (stereo not drawn),71.1,n,n,n,n,n
CCSCC1COC(c2cccn2Cc2ccc(C)cc2)=N1 (stereo not drawn),n,n,n,n,n,61.3
Cc1nc2c(C(=O)N3CCN(c4ccccn4)CC3)cnn2c(C)c1Cc1cccc(Cl)c1,73.9,n,n,98.2,n,n
CN1c2ccccc2C(C)(C)C12C=Nc1c(cc(N3CCOCC3)c3ccccc13)O2 (stereo not drawn),69.5,n,n,n,n,x
Oc1ccccc1C1=Nc2ncnn2C(c2ccccc2)C1 (stereo not drawn),n,n,n,54,n,n
Cc1ccc(NC(=O)c2ccc(Cl)c(N3C(=O)C=CC3=O)c2)cc1,62,n,n,n,n,x
Cc1ccc(-c2ccc(CCC(=O)O)n2CC2CCCO2)cc1 (stereo not drawn),n,n,n,n,n,x
O=C1CC(c2ccccc2)CN1S(=O)(=O)c1ccccc1 (stereo not drawn),n,2.5,n,99,n,n
COc1cc(/C=N\Nc2ccc([N+](=O)[O-])cc2)ccc1OCC(=O)Nc1ccc(C)c(C)c1,n,n,n,n,n,x
CCOc1cc(CNCCO)c(Cl)cc1OCC(=O)NCCc1ccccc1,n,n,n,58,n,x
COc1ccccc1NC(=O)CSc1ncn[nH]1,n,n,n,n,n,n
COc1ccccc1OCCCn1c(=O)sc2ccccc21,74,n,n,100,n,n
CS(=O)(=O)Nc1ccccc1C(=O)N1CCCC1,n,n,n,n,n,n
CCCC(=O)Nc1nc(-c2ccc3c(c2)OCCO3)cs1,86,n,n,n,n,n
SMILES,CYP2C9 inhib,CYP2C9 act,Ecoli WT expand,CYP2C19 inh,CYP2C19 act,tolC growth inh
COc1cc(C(=O)NCc2ccccn2)ccc1OCc1c(C)noc1C,n,n,n,n,n,x
O=C(NCc1ccco1)C1CC(c2c(Cl)cccc2Cl)=NO1 (stereo not drawn),n,2.3,n,n,n,x
COc1ccc(S(=O)(=O)NCc2ccco2)cc1-c1nnc2c3ccccc3c(C)nn12,n,n,n,n,n,n
N#CC1=C(SCC(=O)c2cc3ccccc3oc2=O)NC(=O)C(C#N)C12CCCC2 (stereo not drawn),88.4,n,n,52.0,n,60.7
CCn1c(=NC(=O)CN2C(=O)CCC2=O)sc2c(C)cc(C)cc21,n,n,n,n,n,n
COc1cccc(N2CCN(C(=O)CCn3c(=S)[nH]c4cc5c(cc4c3=O)OCO5)CC2)c1,n,n,n,n,n,n
CC(=O)Nc1cc(C(=O)N2CCN(C)CC2)ccc1Sc1ccc(C)cc1,n,n,n,n,n,x
CCC(Cc1ccccc1)NC(=O)C1CCN(S(=O)(=O)c2c(C)noc2C)CC1 (stereo not drawn),n,n,n,n,n,x
COc1ccc(S(=O)(=O)Cc2ccc(C(=O)N3CCN(c4ccccn4)CC3)o2)cc1,80.6,n,n,n,n,n
CCCCNC(=O)c1ccc2c(c1)N(CC)C(=O)CS2,n,n,n,n,n,n
CCOC(=O)c1ccccc1NC(=O)c1cn(CC)c2nc(C)ccc2c1=O,x,x,x,x,x,n
CCCOC(=O)C1=C(C)NC2=C(C(=O)CCC2)C1c1cccc(OC)c1OC (stereo not drawn),n,n,n,78,n,n
CCOc1ccc2c(c1)nc(SCC(=O)c1cccs1)n2C,n,n,n,n,n,x
COc1ccc(CCNC(=O)C2CCCN(C(=O)N(C)C)C2)c(OC)c1 (stereo not drawn),n,n,n,n,n,n
Cc1cc(C)nc(NCC(O)CNc2ccccc2Cl)n1 (stereo not drawn),x,x,n,x,x,n
O=C(Nc1ccn(Cc2ccccc2F)n1)c1ccc(COc2ccccc2Cl)cc1,86,n,n,79,n,x
Cc1nn(Cc2ccc(Cl)cc2Cl)c(C)c1NC(=O)NC12CC3CC(CC(C3)C1)C2,n,n,n,n,n,x
CCOC(=O)CSc1n[nH]c(NC(=O)c2ccccc2)n1,n,n,n,n,n,x
CCS(=O)(=O)N1CCN(c2ccccn2)CC1,n,n,n,n,n,x
CCOC(=O)C1CCCN(Cc2nc(N)nc(Nc3ccc(Cl)cc3)n2)C1 (stereo not drawn),67,n,n,63,n,n
CSc1nnc(C)c(/C=C/Nc2ccc(Cl)cc2)n1,57.0,n,n,n,n,x
O=C1C=C(NCC2CCCO2)CC(c2ccccc2)C1 (stereo not drawn),n,n,n,73,n,n
N#Cc1c(N)sc2c1CCCCCC2,n,n,n,n,n,n
COc1ccc(-c2c(S(=O)(=O)c3ccccc3)cnn2-c2ccccc2)cc1,50.8,n,n,97.3,n,x
c1ccc(-c2nc3cnccn3c2Nc2ccc3c(c2)OCCO3)cc1,x,x,n,x,x,n
FC(F)(F)c1nnc2ccc(-n3ccnc3)nn12,n,n,n,n,n,n
O=C(Nc1nnc(C2CC2)o1)c1ccc(S(=O)(=O)N2CCCc3ccccc32)cc1,95,n,n,n,n,100
Cc1sc(NC(=O)c2ccco2)c(CN2CCN(c3ccccc3)CC2)c1C,80.4,n,n,72.1,n,x
CC1(C)Cc2c(C#N)c(N3CCN(C(=O)c4ccccc4Cl)CC3)nc(-c3ccco3)c2CS1,70.5,n,n,n,n,x
Cc1ccccc1-n1c(SCC(=O)c2cc(C)n(C)c2C)nnc1-c1ccncc1,92,n,n,99,n,n
